ChEMBL document CHEMBL1133607, “Nonpeptide analogues of dynorphin A(1-8): design, synthesis, and pharmacological evaluation of kappa-selective agonists” (J Med Chem, 2000)
Residues, ends and D or L forms follow the SMILES beside them. *: point of attachment. X1 = CC1C2Cc3ccc(O)cc3[C@]1(C)CCN2CC1C[C@]1(C(=O)*)c1ccccc1

How the values were obtained:
[1] = target: Opioid receptors; mu & kappa (UniProt P41145+P35372); assay: Ratio of affinity towards mu and kappa opioid receptors; format: protein assay
[2] = target: Kappa-type opioid receptor (Cavia porcellus, UniProt P41144); assay: Displacement of [3H]-U-69,593 from Opioid receptor kappa 1 in guinea pig cerebellar.
Mu-type opioid receptor = Mu-type opioid receptor (Rattus norvegicus, UniProt P33535); assay: Displacement of [3H]diprenorphine from opioid receptor mu 1 on crude membrane fractions obtained from whole rat brain (minus cerebellum); format: tissue-based
In short: (§1)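 Rat whole-brain (minus cerebellum) crude membranes, 1 mg protein/tube, in 50 mM Tris-HCl pH 7.4 with aprotinin, leupeptin and bacitracin. […] U50,488 and DADLE (300 nM each) saturate κ and δ sites; 1 µM DAMGO defines nonspecific binding. Compounds tested at 10^-11 to 10^-5 M. Ki values are the mean of three experiments in duplicate.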

[3] = target: Delta-type opioid receptor (Rattus norvegicus, UniProt P33533); assay: Displacement of [3H]diprenorphine opioid receptor delta 1 on crude membrane fractions obtained from the whole rat brain (minus cerebellum); format: tissue-based
In short: as §1, with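 “DAMGO” for “DADLE”, “µ” for “δ”, “DPDPE” for “DAMGO”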

Chain of Mu-type opioid receptor (P33535 whole entry): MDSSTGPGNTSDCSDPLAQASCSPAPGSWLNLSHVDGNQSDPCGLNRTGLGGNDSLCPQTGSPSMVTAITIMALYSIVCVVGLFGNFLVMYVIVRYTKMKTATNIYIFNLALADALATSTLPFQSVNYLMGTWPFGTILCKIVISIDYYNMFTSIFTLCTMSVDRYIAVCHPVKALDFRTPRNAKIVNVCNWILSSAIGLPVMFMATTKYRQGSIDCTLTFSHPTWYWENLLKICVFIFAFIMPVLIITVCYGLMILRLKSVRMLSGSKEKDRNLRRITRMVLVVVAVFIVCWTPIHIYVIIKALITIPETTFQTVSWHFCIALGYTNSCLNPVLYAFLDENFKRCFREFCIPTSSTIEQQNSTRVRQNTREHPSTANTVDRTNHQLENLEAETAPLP
Chain of Opioid receptors; mu & kappa (P35372 whole entry, looked up): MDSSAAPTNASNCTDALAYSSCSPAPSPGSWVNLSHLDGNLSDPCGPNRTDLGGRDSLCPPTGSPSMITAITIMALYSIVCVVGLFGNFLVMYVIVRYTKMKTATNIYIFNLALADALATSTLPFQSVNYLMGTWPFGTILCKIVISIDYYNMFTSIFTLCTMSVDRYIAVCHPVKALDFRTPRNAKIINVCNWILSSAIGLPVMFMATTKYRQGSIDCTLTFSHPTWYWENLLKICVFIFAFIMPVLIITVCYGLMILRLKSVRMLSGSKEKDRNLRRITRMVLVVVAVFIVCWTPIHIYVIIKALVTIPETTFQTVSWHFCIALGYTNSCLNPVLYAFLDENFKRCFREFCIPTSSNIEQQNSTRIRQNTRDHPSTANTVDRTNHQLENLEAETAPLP
Chain of Opioid receptors; mu & kappa (P41145 whole entry, looked up): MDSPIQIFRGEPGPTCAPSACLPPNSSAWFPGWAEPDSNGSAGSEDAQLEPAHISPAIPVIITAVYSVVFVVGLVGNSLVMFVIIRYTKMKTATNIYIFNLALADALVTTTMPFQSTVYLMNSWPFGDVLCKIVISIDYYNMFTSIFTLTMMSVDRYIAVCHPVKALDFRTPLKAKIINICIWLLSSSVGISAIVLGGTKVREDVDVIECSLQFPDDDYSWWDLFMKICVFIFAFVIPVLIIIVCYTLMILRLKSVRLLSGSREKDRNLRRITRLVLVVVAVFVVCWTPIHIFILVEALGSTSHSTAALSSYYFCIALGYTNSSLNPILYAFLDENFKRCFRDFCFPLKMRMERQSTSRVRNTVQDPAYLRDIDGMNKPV
Chain of Delta-type opioid receptor (P33533 whole entry): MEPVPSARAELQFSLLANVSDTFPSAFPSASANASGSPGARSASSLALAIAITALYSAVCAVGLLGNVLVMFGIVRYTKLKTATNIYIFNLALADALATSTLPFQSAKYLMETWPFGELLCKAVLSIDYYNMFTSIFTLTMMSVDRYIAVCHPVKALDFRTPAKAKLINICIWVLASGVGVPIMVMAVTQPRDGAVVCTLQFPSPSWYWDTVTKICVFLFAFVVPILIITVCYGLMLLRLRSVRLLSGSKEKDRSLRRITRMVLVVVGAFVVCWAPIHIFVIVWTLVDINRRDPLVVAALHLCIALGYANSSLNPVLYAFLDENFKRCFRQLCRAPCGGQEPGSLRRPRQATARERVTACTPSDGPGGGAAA
Chain of Kappa-type opioid receptor (P41144 whole entry): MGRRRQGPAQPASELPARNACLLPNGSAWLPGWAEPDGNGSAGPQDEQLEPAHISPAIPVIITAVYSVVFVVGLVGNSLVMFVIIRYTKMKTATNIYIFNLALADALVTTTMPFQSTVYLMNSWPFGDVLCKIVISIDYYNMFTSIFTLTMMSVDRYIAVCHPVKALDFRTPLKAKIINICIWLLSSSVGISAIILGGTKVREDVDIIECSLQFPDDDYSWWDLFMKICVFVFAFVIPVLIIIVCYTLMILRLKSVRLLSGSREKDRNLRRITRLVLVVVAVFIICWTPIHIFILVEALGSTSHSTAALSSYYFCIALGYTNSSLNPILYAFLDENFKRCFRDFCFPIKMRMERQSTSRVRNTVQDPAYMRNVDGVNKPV

Structure (SMILES) | Selectivity ratio [1] | Ki [2] [nM] | Ki (Mu-type opioid receptor) [nM] | Ki [3] [nM]
CCCC(=N)NCCCNC(=O)C(CC(C)C)NC(=O)[C@]1(c2ccccc2)CC1CN1CC[C@@]2(C)c3cc(O)ccc3CC1C2C (stereo not given in full) | 15 | 238 | 3570 | 
CC(C)CC(NC(=O)[C@]1(c2ccccc2)CC1CN1CC[C@@]2(C)c3cc(O)ccc3CC1C2C)C(=O)NCCCCN=C(N)N (stereo not given in full) | 11.8 | 250 | 2950 | 
CCCCC(=N)NCCCNC(=O)C(CC(C)C)NC(=O)[C@]1(c2ccccc2)CC1CN1CC[C@@]2(C)c3cc(O)ccc3CC1C2C (stereo not given in full) | 16 | 139 | 2230 | 
CC(C)CC(NC(=O)[C@]1(c2ccccc2)CC1CN1CC[C@@]2(C)c3cc(O)ccc3CC1C2C)C(=O)NCCCCCNC(=N)N (stereo not given in full) |  | 216 | 2790 | 
CC[C@H](C)[C@H](NC(=O)[C@H](CCCNC(=N)N)NC(=O)[C@H](CCCNC(=N)N)NC(=O)CNC(=O)[C@]1(c2ccccc2)CC1CN1CC[C@@]2(C)c3cc(O)ccc3CC1C2C)C(=O)OC (stereo not given in full) (X1-GRRI-OMe) |  | 54.3 | 2300 | > 25000
CCCC(=N)NCCCCCNC(=O)C(CC(C)C)NC(=O)[C@]1(c2ccccc2)CC1CN1CC[C@@]2(C)c3cc(O)ccc3CC1C2C (stereo not given in full) | 12.8 | 156 | 2000 | 
CC(C)CC(NC(=O)CNC(=O)[C@]1(c2ccccc2)CC1CN1CC[C@@]2(C)c3cc(O)ccc3CC1C2C)C(=O)NCCCNC(=N)N (stereo not given in full) |  | 72.5 | 9240 | 3720
CC(C)CC(NC(=O)[C@]1(c2ccccc2)CC1CN1CC[C@@]2(C)c3cc(O)ccc3CC1C2C)C(=O)NCCCCCN=C(N)N (stereo not given in full) | 12.9 |  |  | 
CCCC(=N)NCCCCNC(=O)C(CC(C)C)NC(=O)[C@]1(c2ccccc2)CC1CN1CC[C@@]2(C)c3cc(O)ccc3CC1C2C (stereo not given in full) | 11.2 | 203 | 2280 | 
CC(C)CC(NC(=O)[C@]1(c2ccccc2)CC1CN1CC[C@@]2(C)c3cc(O)ccc3CC1C2C)C(=O)NCCCN (stereo not given in full) | 11.5 | 367 | 4220 | 
CC(C)CC(NC(=O)[C@]1(c2ccccc2)CC1CN1CC[C@@]2(C)c3cc(O)ccc3CC1C2C)C(=O)NCCCCCN (stereo not given in full) | 11.8 | 276 | 3250 | 
CCC(=N)NCCCNC(=O)C(CC(C)C)NC(=O)[C@]1(c2ccccc2)CC1CN1CC[C@@]2(C)c3cc(O)ccc3CC1C2C (stereo not given in full) | 19.6 | 254 | 4980 | 
CC(C)CC(NC(=O)[C@]1(c2ccccc2)CC1CN1CC[C@@]2(C)c3cc(O)ccc3CC1C2C)C(=O)NCCCCN (stereo not given in full) | 8.9 | 382 | 3400 | 
CCCCC(=N)NCCCCNC(=O)C(CC(C)C)NC(=O)[C@]1(c2ccccc2)CC1CN1CC[C@@]2(C)c3cc(O)ccc3CC1C2C (stereo not given in full) | 18.3 | 116 | 2130 | 
CCC(=N)NCCCCCNC(=O)C(CC(C)C)NC(=O)[C@]1(c2ccccc2)CC1CN1CC[C@@]2(C)c3cc(O)ccc3CC1C2C (stereo not given in full) | 14.8 | 149 | 2210 | 
CCC(=N)NCCCCNC(=O)C(CC(C)C)NC(=O)[C@]1(c2ccccc2)CC1CN1CC[C@@]2(C)c3cc(O)ccc3CC1C2C (stereo not given in full) | 11.5 | 192 | 2200 | 
CC(C)CC(NC(=O)[C@]1(c2ccccc2)CC1CN1CC[C@@]2(C)c3cc(O)ccc3CC1C2C)C(=O)NCCCN=C(N)N (stereo not given in full) | 8.7 | 280 | 2430 | 
CC[C@H](C)[C@H](NC(=O)[C@H](CCCN=C(N)N)NC(=O)[C@H](CCCN=C(N)N)NC(=O)CNC(=O)[C@]1(c2ccccc2)CC1CN1CC[C@@]2(C)c3cc(O)ccc3CC1C2C)C(=O)OC (stereo not given in full) (X1-GRRI-OMe) | 42.4 |  |  | 
CC(C)CC(NC(=O)CNC(=O)[C@]1(c2ccccc2)CC1CN1CC[C@@]2(C)c3cc(O)ccc3CC1C2C)C(=O)NCCCCCNC(=N)N (stereo not given in full) |  | 47.5 | 3850 | 3480
CC(C)CC(NC(=O)CNC(=O)[C@]1(c2ccccc2)CC1CN1CC[C@@]2(C)c3cc(O)ccc3CC1C2C)C(=O)NCCCCCCNC(=N)N (stereo not given in full) |  | 35.5 | 3350 | 2990
